# Measurements collected from several papers.
# Each line is one published result; the experiments were not run side by side.
# MAOB: Amine oxidase [flavin-containing] B (MAOB, Homo sapiens, UniProt P27338)
SMILES,target,assay,setting,IC50
CSCC[C@@H]1NC(=O)[C@H](CC(N)=O)NC(=O)[C@H](CCCNC(=N)N)NC(=O)[C@H]([C@@H](C)O)NC(=O)[C@H](Cc2ccc(O)cc2)NC(=O)[C@@H](NC(=O)[C@H](C)N)CSSC[C@@H](C(N)=O)NC(=O)[C@H](CCC(N)=O)NC(=O)[C@H](CC(N)=O)NC1=O,"Lysine-specific demethylase 4C (KDM4C, Homo sapiens, UniProt Q9H3R0)","enzyme activity, inhibitor, TR-FRET",,406 µM
COc1cccc(CO)c1,MAOB,"enzyme activity, inhibitor, fluorescence",,> 10 µM
C[C@H](N)Cn1ncc2ccc3c(c21)CCCO3,"Beta-1 adrenergic receptor (ADRB1, Homo sapiens, UniProt P08588)","ligand displacement, radioligand",,5 µM
COc1ccc2c(c1)[nH]c1c(C)nccc12,MAOB,"enzyme activity, inhibitor",,37.5 µM
CCCCNNC(=O)c1ccc(Br)cc1,"Histone deacetylase 9 (HDAC9, Homo sapiens, UniProt Q9UKV0)","enzyme activity, inhibitor, fluorescence",,> 100 µM
C#CCN(C)c1nc(NCCCC2CCN(Cc3ccccc3)CC2)c(C#N)cc1C#N,MAOB,"enzyme activity, inhibitor, fluorescence",with preincubation,6.11 µM
CC(C)(C)c1ccc(NC(=O)c2ncn(CC(=O)NCc3ccc4c(c3)OCO4)n2)cc1,"Histone-lysine N-methyltransferase SUV39H2 (SUV39H2, Homo sapiens, UniProt Q9H5I1)","enzyme activity, inhibitor",,> 250 µM
COc1ncccc1-c1cnn2ccc(N3CCN(C(=O)OC(C)C)CC3)nc12,MAOB,"enzyme activity, inhibitor",,> 30 µM
C#CCNc1nc(NCCCC2CCN(Cc3ccccc3)CC2)c(C#N)cc1C#N,MAOB,"enzyme activity, inhibitor, fluorescence",with preincubation,> 100 µM
COc1ccc(/C=C/C(=O)N2CCN(Cc3ccccc3)CC2)cc1OC,MAOB,"enzyme activity, inhibitor, fluorescence",,1.9 µM
O=[N+]([O-])c1cc(Cl)c(O)c(Cl)c1,"Sulfotransferase 1A1 (SULT1A1, Homo sapiens, UniProt P50225)","enzyme activity, inhibitor",,0.245 µM
C#CCNc1nc(NCCCCC2CCN(Cc3ccccc3)CC2)c(C#N)c(-c2ccccc2)c1C#N,MAOB,"enzyme activity, inhibitor, fluorescence",with preincubation,> 100 µM
